The array DNA melting data of Ke et al. (doi:10.1101/2024.01.08.574731)

Columns and labels:
[1] = folding enthalpy; higher = less favourable; fluorescence melt of hairpins on a sequencing array, two-state fit; conditions: sodium 0.088 M
Outline: (§1)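 In 50 mM Na-HEPES pH 8.0 containing 25 mM NaCl, hairpins from the library on a sequenced MiSeq flow cell were imaged for Cy3 fluorescence at 2.5 °C steps up to 60 °C, with Cy3 and quencher oligos annealed. After normalisation to pre-quench Cy3 and to control constructs, two-state fits with bootstrapping gave melting temperature and folding enthalpy. Four replicates were combined by inverse-variance weighting, and fitted temperatures were shifted up by 9.35 °C to match UV melts.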

[2] = melting temperature; fluorescence melt of hairpins on a sequencing array, two-state fit, raised by 9.35 °C to match UV melts; conditions: sodium 0.088 M
Outline: as §1

Row | Sequence | folding enthalpy [1] [kcal/mol] | Tm [2] [°C]
1 | GCAAGGCGAAAGCCTGGC ((.((((....)))).)) | -23.1 | 68.9
2 | GGCGCCGAAAGGCTTGCC ((((((....)))..))) | -19.9 | 53.4
3 | GATCGCACCTGCGATC ((((((....)))))) | -32.3 | 69.2
4 | GGTACCGAAAGGTTAACC ((((((....)))..))) | -17.3 | 38.6
5 | GTTTTCCGAAAGGAGAAC (((.(((....))).))) | -30.4 | 47.1
6 | GGCAAAGAAATTTGCC ((((((....)))))) | -36.8 | 56
7 | GGGGTCGGAAACGACCTC (.(((((....))))).) | -14.1 | 61.4
8 | GATCTGCGCCCAGATC ((((((....)))))) | -29.2 | 48.4
9 | GAGTCTGGAAACAGACTC (((((((....))))))) | -39.9 | 65.3
10 | GGAGATCGAAAGATGTCC (((.(((....))).))) | -29.5 | 50.4
11 | GACATCGGAAACGATATC ((.((((....)))).)) | -21.9 | 31.6
12 | GCGCAGCGAAAGCGTCGC (((..((....))..))) | -13.3 | 58.9
13 | GTCGGAGGAAACTCTGAC (((.(((....))).))) | -45.4 | 50
14 | GCGGATACCCGC ((((....)))) | -24.3 | 54.2
15 | GCTTGCGAAAGCATAGC ((((((....))).))) | -18.9 | 55.3
16 | GATCAATGATTTGATC ((((((....)))))) | -32.7 | 44.8
17 | GTGCGTCGAAAGACCAC (((.(((....)))))) | -29.6 | 56.2
18 | GAAAACGGAAACGCTTTC ((((.((....)).)))) | -32.4 | 34.8
19 | GCAGCAGGAAACCGCTGC (((((.(....).))))) | -41.3 | 58.1
20 | GCGTGTGGAAACACATGC ((.((((....)))).)) | -42 | 57.5
21 | GGAGTCGAAAGACTGTCC ((((((....)))..))) | -12.1 | 35.2
22 | GCTAAGGGAAACTTTGGC ((.((.(....).)).)) | -10.8 | 27.9
23 | GGATCGCCGAAAGGCTCC (((..(((....)))))) | -11 | 30.4

Row | Sequence | folding enthalpy [1] [kcal/mol] | Tm [2] [°C]
24 | GTATTCGGAAACGAGTAC (((.(((....))).))) | -28.6 | 43.6
25 | GGATACGGAAACGCATCC ((((.((....)).)))) | -29.1 | 45.5
26 | CGGCGGCGGAAACGCCCG (((..(((....)))))) | -10.4 | 49.3
27 | GATCAATGCTTGATC ((((((...)))))) | -28.5 | 43.2
28 | GCGAGAAGTCGC ((((....)))) | -18.3 | 50.2
29 | GTACGACGAAAGTCCTAC (((.(((....))).))) | -13.2 | 31.9
30 | GATCAACTGCTTGATC ((((((....)))))) | -31.5 | 44
31 | GGGAATGGAAACGTTCCC (((((.(....).))))) | -38 | 50.6
32 | GGTAGGGAAACCTACC ((((((....)))))) | -38.5 | 54.6
33 | GACCGCGAAAGCGTCGTC ((((((....)))..))) | -13.5 | 53.1
34 | GTGCGCGGAAACGTGCAC ((((.((....)).)))) | -35.4 | 67.5
35 | GTAACTGGAAACAGTTAC (((((((....))))))) | -41.6 | 56.1
36 | GCGCTGCGAAAGCACTGC ((..(((....)))..)) | -16.8 | 41
37 | GTGCCGGGAAACCAGCAC ((((.((....)).)))) | -33.9 | 50.1
38 | GCTTCAGGAAACTGAAAC (.(((((....))))).) | -15 | 31.5
39 | GGTTTGCGAAAGCAACC (((.(((....)))))) | -17.2 | 52.4
40 | GACATCGGAAACGATGTC (((((((....))))))) | -44 | 66.6
41 | GATCGCAAAAGCGATC ((((((....)))))) | -29.1 | 61.9
42 | GATCGGTTCTCCGATC ((((((....)))))) | -44.3 | 60.6
43 | GTCGGCTCGAAAGAGGAC (((..(((....)))))) | -16 | 32.2
44 | GATCTTTCAAAAGATC ((((((....)))))) | -32.2 | 42.2
45 | GATCTCCGTGAGATC ((((((...)))))) | -36.2 | 56.3
46 | GATGCCGAAAGGCTTATC ((((((....)))..))) | -6.76 | 31.5

Row | Sequence | folding enthalpy [1] [kcal/mol] | Tm [2] [°C]
47 | GTCTGAGGAAACTCAGGC (.(((((....))))).) | -32.2 | 49.5
48 | GCTCCGCGAAAGCAGGGC ((.(.((....)).).)) | -16 | 50.1
49 | GTGATTGGAAACAATCAC (((((((....))))))) | -46.9 | 58.3
50 | GTAGTCGGAAACGACTAC (((((((....))))))) | -41.2 | 64.8
51 | GCTGACGGAAACATCAGC (((((.(....).))))) | -35.1 | 44.3
52 | GTCGCGGGAAACCGTGGC (.(.(((....))).).) | -28.5 | 50.3
53 | GCCGCAGGAAACCGCGAC (.(((.(....).))).) | -15.6 | 35.9
54 | GCGCGTCGAAAGACCGC (((.(((....)))))) | -32.8 | 67.3
55 | GTGAATGCGAAAGCACAC (((..(((....)))))) | -14.7 | 40.7
56 | GGTTGCGAAAGCAGGACC ((((((....)))..))) | -19.2 | 37.8
57 | GATCAGCAGACTGATC ((((((....)))))) | -42.5 | 50.3
58 | GCTACAGGAAACTGTGGC ((.((((....)))).)) | -39 | 51.8
59 | GGCAACGGAAACGTCGCC (((.(((....))).))) | -46.8 | 52.8
60 | GTTCGTGGAAACATGAGC (.((.((....)).)).) | -18.1 | 31.6
61 | GACTCCGAAAGGAGGGTC ((((((....)))..))) | -17 | 50.8
62 | CGCCGACGGAAACGTGCG (((..(((....)))))) | -27.6 | 45.5
63 | GGTCACGAAAGTGGCACC ((((((....)))..))) | -11.7 | 47.6
64 | GATCGTCATGACGATC ((((((....)))))) | -40.3 | 61.4
65 | GATCACCTGTGTGATC ((((((....)))))) | -37.8 | 57
66 | GCCCTCGAAAGAGTTGGC ((((((....)))..))) | -23.2 | 44
67 | GGACGGGGAAACCCATCC (((.(((....))).))) | -27.6 | 41.7
68 | GGCCTCGGAAACAAGGCC (((((.(....).))))) | -34.5 | 51.9
69 | GCCCAGCGAAAGCTGCGC ((.((((....)))).)) | -17.1 | 59

Row | Sequence | folding enthalpy [1] [kcal/mol] | Tm [2] [°C]
70 | GCGACGCGAAAGCGCTGC ((..(((....)))..)) | -17.5 | 57.1
71 | GGTATCGAAAGATAAACC ((((((....)))..))) | -18.4 | 30.4
72 | GCAATACGAAAGTAATGC (((.(((....))).))) | -37.4 | 47.4
73 | GTGTTAGGAAACTAATAC ((.((((....)))).)) | -23.9 | 37.2
74 | GATCCCCGACGGGATC ((((((....)))))) | -27.3 | 56.8
75 | GGATACGAAAGTATGTCC ((((((....)))..))) | -12.5 | 30.1
76 | GATCGGATCGCCGATC ((((((....)))))) | -32.2 | 55.8
77 | GCGCCCGAAAGGGCACGC ((((((....)))..))) | -13.4 | 63.3
78 | GACAACGAAAGTTGTC ((((((....)))))) | -24.8 | 67.9
79 | GTCATAGAAATATGAC ((((((....)))))) | -30.2 | 45.6
80 | GATCTTTCCAAGATC ((((((...)))))) | -37.1 | 47.7
81 | GGAGGTCGAAAGACTCC (((.(((....)))))) | -21.3 | 51.1
82 | CGGGTCGGAAACGATCCG (((.(((....))).))) | -45.1 | 58
83 | GTAGGGCGAAAGCCTTAC (((.(((....))).))) | -20.2 | 50.4
84 | CGAGCCGGAAACGGATCG (((.(((....))).))) | -41.2 | 61.7
85 | GTGTGCGAAAGCAACAC ((((((....))).))) | -30.1 | 61.3
86 | GACAGCGAAAGCTGCGTC ((((((....)))..))) | -10.1 | 48
87 | GTGCTTCGAAAGAACAC (((.(((....)))))) | -32.1 | 42.8
88 | GATCTATAGTTAGATC ((((((....)))))) | -27.1 | 39.4
89 | GATCACGCTTGTGATC ((((((....)))))) | -38 | 57.7
90 | GATCCAGTGTGGATC ((((((...)))))) | -33 | 51.6
91 | GATCGAGGAAACTTGATC ((((.((....)).)))) | -28.7 | 44.3
92 | GGTGACGGAAACGTCATC (.(((((....))))).) | -38.2 | 54.1
